Assay results from ChEMBL document CHEMBL4376884, “Toward a Rational Design of Polyamine-Based Zinc-Chelating Agents for Cancer Therapies” (J Med Chem, 2020).
pIC50: −log10 of the molar value. Calls of active or inactive are those of the source. No cut-off for these calls is given here.

Legend:
[1] = tested on: PC-3; assay: Induction of apoptosis in human PC3 cells assessed as early apoptotic cells at 10 uM incubated for 24 hrs by annexin V-FITC and propidium iodide staining based flow cytometry analysis (reference value: 0.24 %); assay type: functional
[2] = tested on: U-87 MG; assay: Antiproliferative activity against human U87MG cells assessed as reduction in cell viability at 10 uM incubated for 48 hrs by cell titer-glo assay; assay type: functional, cell-based; conditions: U-87MG ATCC
Procedure, shortened: (§1)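 Cells plated and treated 24 h later with 10 µM compound for 48 h; viable cells quantified by CellTiter-Glo ATP luminescence. Expressed as percentage of viable cells relative to untreated; mean ± SD of three independent experiments, each in triplicate.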

[3] = tested on: SW480; assay: Antiproliferative activity against human SW480 cells assessed as reduction in cell viability at 10 uM incubated for 48 hrs by cell titer-glo assay; assay type: functional, cell-based; procedure, shortened: as §1
[4] = tested on: LN-229; assay: Induction of cell morphological changes in human LN229 cells assessed as random membrane blebbing at 10 uM incubated for 24 to 48 hrs by phase contrast microscopy; assay type: functional, cell-based
Procedure, shortened: (§2)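 LN229 and PC3 cells exposed to 10 µM compound for the indicated time-points, then imaged live by phase-contrast microscopy for morphology.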

[5] = tested on: PC-3; assay: Induction of cell morphological changes in human PC3 cells assessed as loss of cell adherence at 10 uM incubated for 24 to 48 hrs by phase contrast microscopy; assay type: functional, cell-based; procedure, shortened: as §2
[6] = tested on: LN-229; assay: Induction of cell morphological changes in human LN229 cells assessed as cell rounding at 10 uM incubated for 24 to 48 hrs by phase contrast microscopy; assay type: functional, cell-based; procedure, shortened: as §2
[7] = tested on: PC-3; assay: Induction of cell morphological changes in human PC3 cells assessed as cell rounding at 10 uM incubated for 24 to 48 hrs by phase contrast microscopy; assay type: functional, cell-based; procedure, shortened: as §2
[8] = tested on: Granta-519; assay: Antiproliferative activity against human GRANTA-519 cells assessed as reduction in cell viability incubated for 48 hrs by cell titer-glo assay; assay type: functional, cell-based; conditions: Granta-519, 48 h
Procedure, shortened: (§3)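 Dose-response: cells plated, treated 24 h later for 48 h, then ATP measured by CellTiter-Glo luminescence. IC50 given as mean ± SD from three independent experiments, each in triplicate. Fibroblasts came from individuals. Cells were kept in RPMI or DMEM with 10% heat-inactivated FBS and penicillin/streptomycin at 37 °C, 5% CO2.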

[9] = tested on: Z-138; assay: Antiproliferative activity against human Z138 cells assessed as reduction in cell viability incubated for 48 hrs by cell titer-glo assay; assay type: functional, cell-based; conditions: Z-138, 48 h; procedure, shortened: as §3
[10] = tested on: MCF7; assay: Antiproliferative activity against human MCF7 cells assessed as reduction in cell viability incubated for 48 hrs by cell titer-glo assay; assay type: functional, cell-based; conditions: MCF7, 48 h; procedure, shortened: as §3
[11] = tested on: LN-229; assay: Cell cycle arrest in human LN229 cells assessed as cell accumulation at S phase at 10 uM incubated for 24 hrs by propidium iodide staining based flow cytometry analysis relative to control; assay type: functional
[12] = tested on: LN-229; assay: Cell cycle arrest in human LN229 cells assessed as cell accumulation at S phase at 10 uM incubated for 48 hrs by propidium iodide staining based flow cytometry analysis relative to control; assay type: functional
[13] = tested on: PC-3; assay: Cell cycle arrest in human PC3 cells assessed as cell accumulation at G1 phase at 10 uM incubated for 48 hrs by propidium iodide staining based flow cytometry analysis relative to control; assay type: functional
[14] = tested on: PC-3; assay: Cell cycle arrest in human PC3 cells assessed as cell accumulation at S phase at 10 uM incubated for 48 hrs by propidium iodide staining based flow cytometry analysis relative to control; assay type: functional
[15] = tested on: LN-229; assay: Induction of cellular senescence in human LN229 cells assessed as flattened cells at 10 uM incubated for 24 hrs by phase contrast microscopy; assay type: functional, cell-based
Procedure, shortened: (§4)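 LN229 and PC3 cells, 12×10^4 per well in 6-well plates, treated with 10 µM compound for 24 h. Senescence-associated β-gal staining: fixed in 2% formaldehyde/0.2% glutaraldehyde for 10 min at RT, stained with 1 mg/mL X-gal at 37 °C for 24 h without CO2. Blue cells counted in at least 10 fields at 10x and given as percent of total; four independent experiments. Morphology viewed by phase contrast at ×100.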

[16] = tested on: LN-229; assay: Induction of cellular senescence in human LN229 cells assessed as wider cells at 10 uM incubated for 24 hrs by phase contrast microscopy; assay type: functional, cell-based; procedure, shortened: as §4
[17] = tested on: LN-229; assay: Induction of cellular senescence in human LN229 cells assessed as increase in nuclear size at 10 uM incubated for 24 hrs by phase contrast microscopy; assay type: functional, cell-based; procedure, shortened: as §4
[18] = tested on: MCF7; assay: Induction of apoptosis in human MCF7 cells assessed as increase in caspase-3/7 activation at 10 uM incubated for 48 hrs by luminometric caspase-glo 3/7 assay; assay type: functional, cell-based
Procedure, shortened: (§5)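 Cells in RPMI or DMEM with 10% heat-inactivated FBS and penicillin/streptomycin, 37 °C, 5% CO2, treated with 10 µM compound for 48 h. Caspase-3 and caspase-7 activity read by luminescent Caspase-Glo 3/7 assay, reported as fold induction over untreated cells; mean ± SD of three independent experiments, each in triplicate.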

[19] = organism: Homo sapiens; assay: Induction of apoptosis in human JMV2 cells assessed as increase in caspase-3/7 activation at 10 uM incubated for 48 hrs by luminometric caspase-glo 3/7 assay; assay type: functional, cell-based; procedure, shortened: as §5
[20] = tested on: JeKo-1; assay: Induction of apoptosis in human JeKo1 cells assessed as increase in caspase-3/7 activation at 10 uM incubated for 48 hrs by luminometric caspase-glo 3/7 assay; assay type: functional, cell-based; procedure, shortened: as §5
[21] = tested on: LN-229; assay: Induction of apoptosis in human LN229 cells assessed as increase in caspase-3/7 activation at 10 uM incubated for 48 hrs by luminometric caspase-glo 3/7 assay; assay type: functional, cell-based; procedure, shortened: as §5
[22] = tested on: PC-3; assay: Induction of apoptosis in human PC3 cells assessed as increase in caspase-3/7 activation at 10 uM incubated for 48 hrs by luminometric caspase-glo 3/7 assay; assay type: functional, cell-based; procedure, shortened: as §5
[23] = tested on: PC-3; assay: Induction of apoptosis in human PC3 cells assessed as necrotic cells at 10 uM incubated for 72 hrs by annexin V-FITC and propidium iodide staining based flow cytometry analysis (reference value: 0.30 %); assay type: functional
[24] = tested on: DNA; assay: Induction of DNA damage in human LN229 cells assessed as gammaH2AX phosphorylation at Ser139 residue at 10 uM incubated for 4 hrs by Flow cytometry analysis; assay type: cell-based
Procedure, shortened: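 Z-138 and LN229 cells treated 4 h with 10 µM compound or 1 µM doxorubicin. Fixed in 3.7% formaldehyde on ice, permeabilized with 0.2% Triton X, stained with rabbit anti-pS139 H2A.X (1:400) and Alexa 555 secondary, then analysed by flow cytometry. Fold γH2AX fluorescence versus untreated; mean ± SD of three experiments.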

[25] = tested on: LN-229; assay: Antiproliferative activity against human LN229 cells assessed as reduction in cell viability at 10 uM incubated for 48 hrs in presence of Fe2+ ion by MTT assay; assay type: functional, cell-based
Procedure, shortened: (§6)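 LN229 and PC3 cells plated, then 24 h later given 10 µM compound with or without 15 µM ZnCl2, CuCl2, FeCl2 or FeCl3 for 48 h. Medium replaced, MTT (12 mM solution) added for 4 h, formazan dissolved in DMSO, absorbance read at 540 nm. Percent viable versus untreated; mean ± SD of three experiments in triplicate.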

[26] = tested on: PC-3; assay: Antiproliferative activity against human PC3 cells assessed as reduction in cell viability at 10 uM incubated for 48 hrs in presence of Fe2+ ion by MTT assay; assay type: functional, cell-based; procedure, shortened: as §6
[27] = tested on: PC-3; assay: Antiproliferative activity against human PC3 cells assessed as reduction in cell viability at 10 uM incubated for 48 hrs in presence of Fe3+ ion by MTT assay; assay type: functional, cell-based; procedure, shortened: as §6

c1ccc(CNCCN(CCNCc2ccccn2)Cc2ccc3ccccc3c2)nc1
Activity [1]: 0.63%
Activity [2]: Active
Activity [3]: Active
Activity [4]: Active
Activity [5]: Active
Activity [6]: Active
Activity [7]: Active
pIC50 [8]: 5.36
pIC50 [9]: 5.51
pIC50 [10]: 5.50
Activity [11]: 14.8%
Activity [12]: 10.8%
Activity [13]: 73.4%
Activity [14]: 7.7%
Activity [15]: Active
Activity [16]: Active
Activity [17]: Active
Activity [18]: Active
Activity [19]: Active
Activity [20]: Active
Activity [21]: Active
Activity [22]: Active
Activity [23]: 2.32%
Activity [24]: inactive
Activity [25]: Active
Activity [26]: Active
Activity [27]: Active

CN(CCNCc1ccccn1)CCNCc1ccccn1
Activity [1]: 0.8%
Activity [2]: Active
Activity [3]: Active
Activity [4]: Active
Activity [5]: Active
Activity [6]: Active
Activity [7]: Active
pIC50 [8]: 5.68
pIC50 [9]: 5.31
pIC50 [10]: 5.50
Activity [11]: 15.6%
Activity [12]: 13.5%
Activity [13]: 57.2%
Activity [14]: 7.2%
Activity [15]: Active
Activity [16]: Active
Activity [17]: Active
Activity [18]: Active
Activity [19]: Active
Activity [20]: Active
Activity [21]: Active
Activity [22]: Active
Activity [23]: 3.5%
Activity [24]: inactive
Activity [25]: Active
Activity [26]: Active
Activity [27]: Active
